A short description of assay [1]: Inhibition of yeast alpha-D-glucosidase. Also on record: species or system Saccharomyces. The method in brief: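 α-Glucosidase (500 units/mL) with p-nitrophenyl glucopyranoside (0.7 mM final) in 50 mM phosphate buffer pH 6.9, 1% v/v DMSO, 37 °C, 10 min, with or without a range of inhibitor concentrations. Stopped with an equal volume of 100 mM Na2CO3, and p-nitrophenol read at 400 nm. Rate taken from the linear slope of 1-min readings. IC50 derived by kinetic fitting.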

Assay [2] is described as follows: Inhibition of sweet almonds beta-D-glucosidase. Also on record: species or system Prunus dulcis.
A short description of assay [3]: Inhibition of jack bean beta-D-mannosidase. Also on record: species or system Canavalia ensiformis.
A further assay relates to Canavalia ensiformis. Put plainly: Inhibition of jack bean beta-D-mannosidase at 800 uM.
Another assay has as its system Prunus dulcis. Nature of the assay: Inhibition of sweet almonds beta-D-glucosidase at 800 uM.

Activity calls are given as the source filed them. The rule behind the calls is not given here.

The IC50 is the concentration that gives 50% inhibition. A higher IC50 goes with a need for much substance.

Turning to `CC(C)=CCc1c(O)c(CC=C(C)C)c2oc(-c3ccc4c(c3)OC(C)(C)C=C4)c(O)c(=O)c2c1O` [DORSILURIN C], the values for the IC50 in assay [1], in assay [2] and in assay [3] were 11.2 µM, 422 µM and 358 µM, respectively.

Regarding `CC(C)=CCc1ccc(-c2oc3c(CC=C(C)C)c(O)c(CC=C(C)C)c(O)c3c(=O)c2O)cc1O` [DORSILURIN F], the half-maximal inhibitory concentration (IC50) came out at 4.13 µM in assay [1], 117 µM in assay [2] and 192 µM in assay [3].

Turning to `C=C(C)[C@@H](O)Cc1ccc(-c2oc3c(CC=C(C)C)c(O)c(CC=C(C)C)c(O)c3c(=O)c2O)cc1O` [DORSILURIN G], the IC50 is 7.51 µM in assay [1], 431 µM in assay [2] and 232 µM in assay [3].

Consider `C=C(C)[C@@H](O)Cc1ccc(-c2oc3c(CC=C(C)C)c(O)c4c(c3c(=O)c2O)OC(C)(C)CC4)cc1O` [DORSILURIN H], for which the IC50 in assay [1] worked out at 24 µM; in assay [2] it was 671 µM. Besides, in the assay with Canavalia ensiformis, the outcome was inactive.

`C=C(C)[C@@H](O)Cc1ccc(-c2oc3c4c(c(CC=C(C)C)c(O)c3c(=O)c2O)OC(C)(C)CC4)cc1O` [DORSILURIN I]: the IC50 in assay [1] amounted to 21.5 µM; in assay [2], 431 µM. Moreover, the result in the assay with Canavalia ensiformis was inactive.

In the case of `CC(C)=CCc1ccc(-c2oc3c(CC=C(C)C)c(O)c4c(c3c(=O)c2O)OC(C)(C)CC4)cc1O` [DORSILURIN J], the IC50 in assay [1] is 16.9 µM; in assay [2], 317 µM; in assay [3], 518 µM.

For the molecule `CC(C)=CCc1ccc(-c2oc3c4c(c5c(c3c(=O)c2O)OC(C)(C)CC5)OC(C)(C)CC4)cc1O` [DORSILURIN K], in assay [1], half-maximal inhibition (IC50) required 44 µM. The result with Prunus dulcis and with Canavalia ensiformis was inactive.

Molecule `OC[C@H]1NC[C@H](O)[C@@H](O)[C@@H]1O` [DUVOGLUSTAT] had an IC50 in assay [1] of 426 µM.

(Values after ChEMBL document CHEMBL1151769, “Triprenylated flavonoids from Dorstenia psilurus and their alpha-glucosidase inhibition properties” (J Nat Prod, 2008).)
